Counter-ions that a name gives are not always drawn.
Key:
CYP1A2 = target: T1, CYP1A2 (Homo sapiens, UniProt P05177); experiment: Cytochrome P450 inhibition assay, CYP1A2; type: in vitro ADME; details: CYP activity as % of control, 10 μM, human liver microsomes
T1 sequence (P05177 1-516): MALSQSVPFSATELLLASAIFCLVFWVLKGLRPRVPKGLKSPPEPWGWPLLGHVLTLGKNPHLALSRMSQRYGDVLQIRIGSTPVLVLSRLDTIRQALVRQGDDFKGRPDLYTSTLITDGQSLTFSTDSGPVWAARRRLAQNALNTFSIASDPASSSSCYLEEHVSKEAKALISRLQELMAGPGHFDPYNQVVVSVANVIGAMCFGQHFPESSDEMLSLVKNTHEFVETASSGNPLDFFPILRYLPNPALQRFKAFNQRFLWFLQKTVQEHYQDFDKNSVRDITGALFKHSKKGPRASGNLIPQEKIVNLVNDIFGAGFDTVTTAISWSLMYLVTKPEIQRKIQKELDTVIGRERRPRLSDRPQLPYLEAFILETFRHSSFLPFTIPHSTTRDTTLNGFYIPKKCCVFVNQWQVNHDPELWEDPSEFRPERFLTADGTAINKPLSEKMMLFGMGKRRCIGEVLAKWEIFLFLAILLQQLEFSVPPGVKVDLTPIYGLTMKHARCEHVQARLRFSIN

CYP2C9 = CYP2C9 (Homo sapiens, UniProt P11712); experiment: Cytochrome P450 inhibition assay, CYP2C9; type: in vitro ADME; details: CYP activity as % of control, 10 μM, human liver microsomes
Chain of CYP2C9 (P11712 whole entry): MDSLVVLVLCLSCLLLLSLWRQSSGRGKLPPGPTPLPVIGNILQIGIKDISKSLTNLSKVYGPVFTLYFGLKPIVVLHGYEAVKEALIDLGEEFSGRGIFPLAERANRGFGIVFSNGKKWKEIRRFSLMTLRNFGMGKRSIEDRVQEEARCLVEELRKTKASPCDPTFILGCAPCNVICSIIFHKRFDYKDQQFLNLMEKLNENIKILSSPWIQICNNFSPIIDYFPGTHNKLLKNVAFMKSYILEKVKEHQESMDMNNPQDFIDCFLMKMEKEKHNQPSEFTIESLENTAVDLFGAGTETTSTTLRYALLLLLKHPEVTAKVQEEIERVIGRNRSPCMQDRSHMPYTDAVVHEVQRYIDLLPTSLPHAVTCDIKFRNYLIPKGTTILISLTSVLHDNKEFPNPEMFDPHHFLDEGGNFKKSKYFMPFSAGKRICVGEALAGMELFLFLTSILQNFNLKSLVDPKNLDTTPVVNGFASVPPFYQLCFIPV

CYP2C19 = CYP2C19 (Homo sapiens, UniProt P33261); experiment: Cytochrome P450 inhibition assay, CYP2C19; type: in vitro ADME; details: CYP activity as % of control, 10 μM, human liver microsomes
Chain of CYP2C19 (P33261 whole entry): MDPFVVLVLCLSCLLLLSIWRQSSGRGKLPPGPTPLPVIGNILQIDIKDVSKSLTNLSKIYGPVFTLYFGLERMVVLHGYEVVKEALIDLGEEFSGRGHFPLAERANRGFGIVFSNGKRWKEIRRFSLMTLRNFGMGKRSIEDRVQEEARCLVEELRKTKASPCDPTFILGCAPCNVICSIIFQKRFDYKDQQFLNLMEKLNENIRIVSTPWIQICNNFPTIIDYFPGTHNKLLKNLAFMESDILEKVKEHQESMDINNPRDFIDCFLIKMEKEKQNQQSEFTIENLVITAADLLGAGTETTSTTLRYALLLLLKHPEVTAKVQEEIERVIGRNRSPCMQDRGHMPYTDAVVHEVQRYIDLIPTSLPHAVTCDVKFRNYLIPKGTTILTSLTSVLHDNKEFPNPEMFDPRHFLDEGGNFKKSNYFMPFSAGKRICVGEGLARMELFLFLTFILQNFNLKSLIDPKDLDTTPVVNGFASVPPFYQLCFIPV

CYP2D6 = CYP2D6 (Homo sapiens, UniProt P10635); experiment: Cytochrome P450 inhibition assay, CYP2D6; type: in vitro ADME; details: CYP activity as % of control, 10 μM, human liver microsomes
Chain of CYP2D6 (P10635 whole entry): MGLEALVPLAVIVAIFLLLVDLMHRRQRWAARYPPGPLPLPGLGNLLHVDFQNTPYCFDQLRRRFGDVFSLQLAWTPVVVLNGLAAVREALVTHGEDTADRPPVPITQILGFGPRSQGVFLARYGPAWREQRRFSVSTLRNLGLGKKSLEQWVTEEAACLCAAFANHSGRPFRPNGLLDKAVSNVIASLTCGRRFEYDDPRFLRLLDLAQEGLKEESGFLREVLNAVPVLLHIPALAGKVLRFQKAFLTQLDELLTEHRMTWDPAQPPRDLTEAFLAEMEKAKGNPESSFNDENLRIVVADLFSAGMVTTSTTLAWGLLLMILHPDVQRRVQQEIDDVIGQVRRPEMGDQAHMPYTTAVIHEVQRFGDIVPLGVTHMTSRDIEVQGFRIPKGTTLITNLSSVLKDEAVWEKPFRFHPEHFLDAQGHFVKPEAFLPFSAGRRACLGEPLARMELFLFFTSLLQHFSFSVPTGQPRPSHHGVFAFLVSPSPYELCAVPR

CYP 3A4 = experiment: Cytochrome P450 inhibition assay, CYP3A4; type: in vitro ADME; details: CYP activity as % of control, 10 μM, human liver microsomes
[1] = Liver microsomal stability, human; type: in vitro ADME; details: 1 μM, 0.5 mg/mL microsomal protein, NADPH, 37 °C
Summary of the method: (§1)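 Liver microsomes (human pool of 150 donors; dog, rat, mouse) at 0.5 mg/mL protein in 100 mM phosphate buffer pH 7.4 with test compound at 1 μM final, 37 °C. Started with NADPH regeneration system and stopped with ice-cold acetonitrile at 0 and 30 min. Supernatant analysed by LC-MS/MS. Percent parent remaining from peak areas against the 0 min sample (100 %), stopped before NADPH addition.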

[2] = Liver microsomal stability, dog; type: in vitro ADME; details: 1 μM, 0.5 mg/mL microsomal protein, NADPH, 37 °C
Summary of the method: as §1

[3] = Liver microsomal stability, rat; type: in vitro ADME; details: 1 μM, 0.5 mg/mL microsomal protein, NADPH, 37 °C
Summary of the method: as §1

[4] = Liver microsomal stability, mouse; type: in vitro ADME; details: 1 μM, 0.5 mg/mL microsomal protein, NADPH, 37 °C
Summary of the method: as §1

panel of 468 kinases = experiment: KINOMEscan kinome selectivity profiling; type: binding; details: KINOMEscan at 1 μM; 7c 468 kinases, TAE684 353 kinases

C=CC(=O)Nc1cc(Nc2ncc(F)c(Nc3ccccc3P(C)(C)=O)n2)c(OC)cc1N(C)CCN(C)C [Compound 7f, N-(2-((2-(Dimethylamino)ethyl)(methyl)amino)-5-((4-((2-(dimethylphosphoryl)phenyl)amino)-5-fluoropyrimidin-2-yl)amino)-4-methoxyphenyl)acrylamide trifluoroacetate salt]
Cytochrome P450 inhibition (% of control) 1A2 (CYP1A2): >100 % of control
Cytochrome P450 inhibition (% of control) 2C9 (CYP2C9): >100 % of control
Cytochrome P450 inhibition (% of control) 2C19 (CYP2C19): >100 % of control
Cytochrome P450 inhibition (% of control) 2D6 (CYP2D6): >100 % of control
Cytochrome P450 inhibition (% of control) 3A4 (CYP 3A4): >100 % of control
Liver microsomal stability (% remaining after 30 min) Human [1]: 84 % remaining after 30 min
Liver microsomal stability (% remaining after 30 min) Dog [2]: 87 % remaining after 30 min
Liver microsomal stability (% remaining after 30 min) Rat [3]: 87 % remaining after 30 min
Liver microsomal stability (% remaining after 30 min) Mouse [4]: 80 % remaining after 30 min

C=CC(=O)Nc1cc(Nc2ncc(Cl)c(Nc3ccccc3S(=O)(=O)N(C)C)n2)c(OC)cc1N(C)CCN(C)C [Compound 7k, N-(5-((5-Chloro-4-((2-(N,N-dimethylsulfamoyl)phenyl)amino)pyrimidin-2-yl)amino)-2-((2-(dimethylamino)ethyl)(methyl)amino)-4-methoxyphenyl)acrylamide]
Liver microsomal stability (% remaining after 30 min) Dog [2]: 31 % remaining after 30 min

C=CC(=O)Nc1cc(Nc2ncc(I)c(Nc3ccccc3P(C)(C)=O)n2)c(OC)cc1N(C)CCN(C)C [Compound 7h, N-(2-((2-(Dimethylamino)ethyl)(methyl)amino)-5-((4-((2-(dimethylphosphoryl)phenyl)amino)-5-iodopyrimidin-2-yl)amino)-4-methoxyphenyl)acrylamide trifluoroacetate salt]
Cytochrome P450 inhibition (% of control) 1A2 (CYP1A2): 91 % of control
Cytochrome P450 inhibition (% of control) 2C9 (CYP2C9): >100 % of control
Cytochrome P450 inhibition (% of control) 3A4 (CYP 3A4): 88 % of control
Liver microsomal stability (% remaining after 30 min) Human [1]: 65 % remaining after 30 min
Liver microsomal stability (% remaining after 30 min) Rat [3]: 81 % remaining after 30 min

C=CC(=O)Nc1cc(Nc2ncc(Cl)c(Nc3ccccc3P(C)(C)=O)n2)c(OC)cc1N(C)CCN(C)C [Compound 7g, N-(5-((5-Chloro-4-((2-(dimethylphosphoryl)phenyl)amino)pyrimidin-2-yl)amino)-2-((2-(dimethylamino)ethyl)(methyl)amino)-4-methoxyphenyl)acrylamide trifluoroacetate salt]
Cytochrome P450 inhibition (% of control) 1A2 (CYP1A2): 93 % of control
Cytochrome P450 inhibition (% of control) 2C9 (CYP2C9): >100 % of control
Cytochrome P450 inhibition (% of control) 3A4 (CYP 3A4): 91 % of control
Liver microsomal stability (% remaining after 30 min) Human [1]: 61 % remaining after 30 min
Liver microsomal stability (% remaining after 30 min) Rat [3]: 76 % remaining after 30 min
Liver microsomal stability (% remaining after 30 min) Mouse [4]: 66 % remaining after 30 min

C=CC(=O)Nc1cc(Nc2nccc(Nc3ccccc3S(=O)(=O)N(C)C)n2)c(OC)cc1N(C)CCN(C)C [Compound 7i, N-(2-((2-(Dimethylamino)ethyl)(methyl)amino)-5-((4-((2-(N,N-dimethylsulfamoyl)phenyl)amino)pyrimidin-2-yl)amino)-4-methoxyphenyl)acrylamide]
Cytochrome P450 inhibition (% of control) 1A2 (CYP1A2): 82 % of control
Cytochrome P450 inhibition (% of control) 2C9 (CYP2C9): 88 % of control
Liver microsomal stability (% remaining after 30 min) Human [1]: 10 % remaining after 30 min
Liver microsomal stability (% remaining after 30 min) Mouse [4]: 5 % remaining after 30 min

C=CC(=O)Nc1cc(Nc2nccc(Nc3ccccc3S(=O)(=O)C(C)C)n2)c(OC)cc1N(C)CCN(C)C [Compound 7a, N-(2-((2-(Dimethylamino)ethyl)(methyl)amino)-5-((4-((2-(isopropylsulfonyl)phenyl)amino)pyrimidin-2-yl)amino)-4-methoxyphenyl)acrylamide]
Cytochrome P450 inhibition (% of control) 1A2 (CYP1A2): 80 % of control
Cytochrome P450 inhibition (% of control) 2C9 (CYP2C9): 90 % of control
Cytochrome P450 inhibition (% of control) 2C19 (CYP2C19): 87 % of control
Cytochrome P450 inhibition (% of control) 2D6 (CYP2D6): 67 % of control
Cytochrome P450 inhibition (% of control) 3A4 (CYP 3A4): 40 % of control
Liver microsomal stability (% remaining after 30 min) Human [1]: 5 % remaining after 30 min
Liver microsomal stability (% remaining after 30 min) Dog [2]: 48 % remaining after 30 min
Liver microsomal stability (% remaining after 30 min) Rat [3]: 22 % remaining after 30 min
Liver microsomal stability (% remaining after 30 min) Mouse [4]: 8 % remaining after 30 min

C=CC(=O)Nc1cc(Nc2ncc(I)c(Nc3ccccc3S(=O)(=O)N(C)C)n2)c(OC)cc1N(C)CCN(C)C [Compound 7l, N-(2-((2-(Dimethylamino)ethyl)(methyl)amino)-5-((4-((2-(N,N-dimethylsulfamoyl)phenyl)amino)-5-iodopyrimidin-2-yl)amino)-4-methoxyphenyl)acrylamide]
Liver microsomal stability (% remaining after 30 min) Rat [3]: 12 % remaining after 30 min
Liver microsomal stability (% remaining after 30 min) Mouse [4]: 12 % remaining after 30 min

C=CC(=O)Nc1cc(Nc2nccc(Nc3ccccc3P(C)(C)=O)n2)c(OC)cc1N(C)CCN(C)C [Compound 7e, N-(2-((2-(Dimethylamino)ethyl)(methyl)amino)-5-((4-((2-(dimethylphosphoryl)phenyl)amino)pyrimidin-2-yl)amino)-4-methoxyphenyl)acrylamide trifluoroacetate salt]
Cytochrome P450 inhibition (% of control) 1A2 (CYP1A2): 84 % of control
Cytochrome P450 inhibition (% of control) 2C9 (CYP2C9): 90 % of control
Cytochrome P450 inhibition (% of control) 2C19 (CYP2C19): >100 % of control
Cytochrome P450 inhibition (% of control) 2D6 (CYP2D6): 87 % of control
Cytochrome P450 inhibition (% of control) 3A4 (CYP 3A4): 89 % of control
Liver microsomal stability (% remaining after 30 min) Human [1]: 70 % remaining after 30 min
Liver microsomal stability (% remaining after 30 min) Dog [2]: 73 % remaining after 30 min
Liver microsomal stability (% remaining after 30 min) Rat [3]: 78 % remaining after 30 min
Liver microsomal stability (% remaining after 30 min) Mouse [4]: 76 % remaining after 30 min

C=CC(=O)Nc1cc(Nc2ncc(F)c(Nc3ccccc3S(=O)(=O)C(C)C)n2)c(OC)cc1N(C)CCN(C)C [Compound 7b, N-(2-((2-(Dimethylamino)ethyl)(methyl)amino)-5-((5-fluoro-4-((2-(isopropylsulfonyl)phenyl)amino)pyrimidin-2-yl)amino)-4-methoxyphenyl)acrylamide]
Cytochrome P450 inhibition (% of control) 1A2 (CYP1A2): 91 % of control
Cytochrome P450 inhibition (% of control) 2C9 (CYP2C9): 94 % of control
Cytochrome P450 inhibition (% of control) 2C19 (CYP2C19): 93 % of control
Cytochrome P450 inhibition (% of control) 2D6 (CYP2D6): 95 % of control
Cytochrome P450 inhibition (% of control) 3A4 (CYP 3A4): 51 % of control
Liver microsomal stability (% remaining after 30 min) Human [1]: 26 % remaining after 30 min
Liver microsomal stability (% remaining after 30 min) Dog [2]: 27 % remaining after 30 min
Liver microsomal stability (% remaining after 30 min) Rat [3]: 11 % remaining after 30 min
Liver microsomal stability (% remaining after 30 min) Mouse [4]: 15 % remaining after 30 min

COc1cc(N2CCC(N3CCN(C)CC3)CC2)ccc1Nc1ncc(Cl)c(Nc2ccccc2S(=O)(=O)C(C)C)n1 [TAE684, reference compound]
S-score(1) (panel of 468 kinases): 0.37

C=CC(=O)Nc1cc(Nc2ncc(I)c(Nc3ccccc3S(=O)(=O)C(C)C)n2)c(OC)cc1N(C)CCN(C)C [Compound 7d, N-(2-((2-(Dimethylamino)ethyl)(methyl)amino)-5-((5-iodo-4-((2-(isopropylsulfonyl)phenyl)amino)pyrimidin-2-yl)amino)-4-methoxyphenyl)acrylamide]
Cytochrome P450 inhibition (% of control) 1A2 (CYP1A2): 81 % of control
Cytochrome P450 inhibition (% of control) 2C9 (CYP2C9): 88 % of control
Cytochrome P450 inhibition (% of control) 2C19 (CYP2C19): 86 % of control
Cytochrome P450 inhibition (% of control) 2D6 (CYP2D6): 82 % of control
Cytochrome P450 inhibition (% of control) 3A4 (CYP 3A4): 47 % of control
Liver microsomal stability (% remaining after 30 min) Human [1]: 14 % remaining after 30 min
Liver microsomal stability (% remaining after 30 min) Dog [2]: 19 % remaining after 30 min
Liver microsomal stability (% remaining after 30 min) Rat [3]: 14 % remaining after 30 min
Liver microsomal stability (% remaining after 30 min) Mouse [4]: 10 % remaining after 30 min

C=CC(=O)Nc1cc(Nc2ncc(F)c(Nc3ccccc3S(=O)(=O)N(C)C)n2)c(OC)cc1N(C)CCN(C)C [Compound 7j, N-(2-((2-(Dimethylamino)ethyl)(methyl)amino)-5-((4-((2-(N,N-dimethylsulfamoyl)phenyl)amino)-5-fluoropyrimidin-2-yl)amino)-4-methoxyphenyl)acrylamide]
Cytochrome P450 inhibition (% of control) 1A2 (CYP1A2): >100 % of control
Cytochrome P450 inhibition (% of control) 2C19 (CYP2C19): 91 % of control
Cytochrome P450 inhibition (% of control) 2D6 (CYP2D6): >100 % of control
Liver microsomal stability (% remaining after 30 min) Rat [3]: 7 % remaining after 30 min
Liver microsomal stability (% remaining after 30 min) Mouse [4]: 10 % remaining after 30 min

— publication PMC5800871 (European journal of medicinal chemistry, 2017)
